A selection: hits, their analogues and other compounds. The true share with any hit is near 12%.
Diaphorase act – counter-screen for diaphorase-based assays: diaphorase activators and chemical reducers. Diaphorase/resazurin coupled assay, resorufin fluorescence, 16 min; stronger effect = higher value; 1 = vehicle wells, 0 = NADH-free wells. activation factor at 20 µM. 0.005% of 190,000 active. AID 1229;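 active = diaphorase activity raised at least twofold by the compound at 20 µM; inactive = activation factor below 2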
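System – purified diaphorase enzyme from Clostridium kluyveri · Input – enzyme 0.07 U/mL final · Also added – final NADH 0.114 mM, resazurin 0.1 mM · Measured by – fluorescence of resorufin, 544 nm excitation, 590 nm emission · Timing – 16 min enzyme reaction, ambient temperature · Measure – resorufin increase flagging diaphorase activators or reducers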
Cl transport mod – KCC2 (human) Cl- transport modulation; B-score of Tl+ flux slope (higher = more flux/activation; lower = inhibition) at 10 µM; 2.2% of 190,000 active; KCC2 cells, thallium flux FluoZin-2 fluorescence;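 active = thallium flux slope and its plate-corrected score both differing from the plate sample mean at a set confidence after two filtering rounds, in either direction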;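 note: slope of fluorescence scaled to starting intensity during 10 to 20 s after thallium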
ROMK mod – modulators of human ROMK potassium channel | P48048 | Tet-inducible ROMK, thallium flux fluorescence; actives lie on both sides | B-score at 10 µM | 2% of 130,000 active | AID 1918;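 active = signal ratio slope over the read window, or its plate-corrected B-score, at least 3 SD from the plate mean, either direction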;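 note: B-score of the F/F0 ratio slope over 7 to 12 s after thallium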
Target sequence (P48048 whole entry, looked up): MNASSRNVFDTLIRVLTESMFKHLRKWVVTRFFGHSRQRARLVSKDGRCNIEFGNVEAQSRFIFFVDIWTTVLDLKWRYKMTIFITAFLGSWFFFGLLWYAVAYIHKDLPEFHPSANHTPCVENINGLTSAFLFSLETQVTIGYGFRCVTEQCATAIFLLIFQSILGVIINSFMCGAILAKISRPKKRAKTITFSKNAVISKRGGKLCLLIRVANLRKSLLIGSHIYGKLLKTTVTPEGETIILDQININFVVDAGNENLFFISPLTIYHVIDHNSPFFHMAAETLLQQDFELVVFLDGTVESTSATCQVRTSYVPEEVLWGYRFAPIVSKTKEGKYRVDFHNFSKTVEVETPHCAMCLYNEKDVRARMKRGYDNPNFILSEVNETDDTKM
Diaphorase inh – inhibits diaphorase or chemically oxidizes, flagging diaphorase assay artifacts. diaphorase resazurin-to-resorufin fluorescence, NADH, 16 min; bacterial (C. kluyveri) enzyme, not human. inhibition, % at 20 µM. 0.69% of 190,000 active. AID 1217;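 active = primary screen inhibition at 20 µM above a set limit, cut at about 50% in these data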;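 note: plate controls were DMSO with full reaction for no effect and wells lacking NADH for full effect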
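Test system: diaphorase enzyme from Clostridium kluyveri; amount: diaphorase at 0.14 U/mL in enzyme working solution; detection: fluorescence of resorufin formed from resazurin, Ex 544/Em 590 nm; times: reaction incubation of 16 min at room temperature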
WT yeast gro inh – growth inhibition of WT yeast, mitochondrial fusion screen. mitochondrial fusion phenotypic screen, WT strain. inhibition, % at 10 µM. 2.1% of 190,000 active; in the data active = inhibition above about 58%; tested in S. cerevisiae
L major viab – reduces viability of Leishmania major promastigotes | resazurin fluorescence viability | inhibition, % at 10 µM | 9% of 200,000 active; in the data active = inhibition above about 50%;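 note: promastigotes grown with compound for 44 hours at 28 °C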
* marks the source's active call; other numbers are inactive results; x = not tested or not shown.

SMILES | Diaphorase act | Cl transport mod | ROMK mod | Diaphorase inh | WT yeast gro inh | L major viab
CC(=O)NC(=S)Nc1cccc([N+](=O)[O-])c1 | 0.9 | -0.25 | 2.6 | 9 | 21 | -5
CCC(=O)NC(=S)Nc1cccc(C(C)=O)c1 | 1 | 0.56 | x | 4 | -6 | -5
Cc1ccc(CSCC(=O)NN=C2CCN(C)CC2)cc1 | 0.8 | -0.59 | 0.91 | 16 | 10 | -4
O=C(O)c1ccccc1N/N=C/c1c(Sc2nnnn2-c2ccccc2)nc2ccccn2c1=O | x | -1.7 | x | x | x | x
CCc1ccccc1N(CC)C(=O)CCc1nc(-c2ccc(C)cc2)no1 | 0.9 | 0.86 | x | 14 | 72* | 20
CSc1nc(NC(C)(C)C)nc(Oc2ccc(=O)n(C)n2)n1 | 0.9 | 0.36 | x | 6 | 12 | -6
COc1ccc(NC(=O)CSc2nc3ccccc3c(=O)n2CCCN2CCC(C)CC2)c(OC)c1 | 1 | -0.039 | -0.6 | 3 | 10 | 55*
Cn1cccc1/C=N/NC(=O)c1cc(-c2cccs2)nc2ccccc12 | 0.9 | 0 | 0.69 | 9 | 22 | 56*
O=C(CSc1cccc[n+]1[O-])c1cc2ccccc2o1 | 0.9 | 7.2* | -0.036 | 11 | 5 | 95*
CCC1CCCCN1c1ccc([N+](=O)[O-])cc1/C=N/NC(=O)Cn1c2ccccc2c(=O)c2ccccc21 (stereo not drawn) | 1 | -0.35 | -0.41 | -5 | -6 | 51*
Cc1cccc(-n2c(C)cc(/C=N/NC(=O)c3cccc([N+](=O)[O-])c3C)c2C)c1 | 0.9 | -0.066 | -0.088 | 15 | 14 | 64*
COc1cc(C=C(c2nc3ccccc3s2)c2nc3ccccc3s2)ccc1O | 0.8 | -1.7 | -0.034 | 25 | 55 | 97*
Fc1cccc(CO/N=C/c2c(-c3ccccc3)nc3ccc(Cl)cn23)c1 | 0.9 | -0.79 | x | 11 | 14 | 4
COC(=O)Nc1nc2c(s1)CCCC2 | 0.9 | -0.29 | x | 9 | 15 | -8
COc1ccc(-c2cc(=Nc3ccc(C)cc3)c3ccccc3o2)cc1 | 0.9 | x | x | 10 | 4 | 63*
CN(C(=O)c1c(Br)cnn1C)C12CC3CC(CC(C3)C1)C2 | 0.9 | -0.38 | -0.76 | 11 | 14 | 8
CCOC(=O)c1c(C)nc2sc3c(=O)n(-c4ccc(C(C)=O)cc4)cnc3c2c1-c1ccc(Cl)cc1 | 0.9 | -0.78 | -0.038 | 12 | 10 | 49
O=C(O)CSCC(=O)NCc1ccc(Cl)cc1Cl | 1 | 0.26 | -0.87 | 5 | -2 | -4
O=C(NNC(=O)C1CCN(Cc2cccc(F)c2)CC1)c1cccc(Cl)c1 | 0.9 | x | x | 10 | 3 | 64*
O=C(NC12CC3CC(CC(C3)C1)C2)c1ccc(COc2ccc(Cl)cc2[N+](=O)[O-])o1 | 0.9 | 0.41 | x | 15 | 6 | 17
C=CCn1c(SCc2ccccc2C#N)nnc1-c1ccccc1O | 0.8 | x | -0.082 | 20 | 15 | 21
COCCCNCCOCCSc1ccc(Cl)cc1 | 1 | -0.43 | -1.2 | -3 | -2 | 98*
Nc1ccc(C(=O)OCC(=O)Nc2ccc3c(c2)OCO3)cc1[N+](=O)[O-] | 0.8 | -0.067 | x | 16 | -2 | 69*
CCn1c(O)c(N=NC(=O)CNc2cccc(C)c2)c2ccccc21 | 0.9 | 5.6* | x | 14 | 2 | -3
COc1ccc(NC(=S)NCCSc2ccc(Cl)cc2)c(OC)c1 | 0.7 | -1.2 | x | 26 | 73* | 100*
SMILES | Diaphorase act | Cl transport mod | ROMK mod | Diaphorase inh | WT yeast gro inh | L major viab
CC(C)(C)NC(=O)c1cccc(NC(=O)Cc2cccs2)c1 | 0.8 | -0.1 | -0.11 | 16 | -6 | 0
Clc1ccc(-c2nn3c(-c4ccccn4)nnc3s2)c(Cl)c1 | 0.9 | x | x | 8 | x | x
COc1cc(CNCCc2ccc(S(N)(=O)=O)cc2)ccc1OCC(=O)NC(C)(C)C | 1 | 0.071 | x | -4 | 13 | -3
COc1cccc(CC2(CO)CCCN(Cc3ccc4c(c3)OCCO4)C2)c1 (stereo not drawn) | 0.9 | x | 0.026 | 12 | 2 | 53*
CCOCCCN1CN(Cc2ccco2)CNC1=S | 0.9 | 0.96 | 0.49 | 14 | 2 | -7
COC(=O)c1cc(OC)c(OC)cc1NCC(=O)Nc1ccc(C)cc1 | 0.9 | 1.5 | x | 8 | 17 | -10

High-throughput results as filed in PubChem.
